Here are results for 3 compounds from ChEMBL document CHEMBL5653631, “A Potent and Selective ULK1 Inhibitor Suppresses Autophagy and Sensitizes Cancer Cells to Nutrient Stress” (iScience, 2018).

Molecules are shown by their SMILES.

The term inhibition denotes how much of the control response was suppressed.

In test [1] the target is Bone morphogenetic protein receptor type-1B (Homo sapiens) (UniProt O00238). The test is described as follows: Inhibition of human recombinant BMPR1B at 40 nM related to control ULK1. Summed up: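 Radiometric activity assays in a panel of 327 human recombinant kinases, each run in duplicate at one inhibitor concentration. Activity remaining is expressed as percent of vehicle control, and percent inhibition is calculated as 100% minus percent activity remaining.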

The target in test [2] is T1, Serine/threonine-protein kinase haspin (Homo sapiens) (UniProt Q8TF76).
T1 sequence (whole entry): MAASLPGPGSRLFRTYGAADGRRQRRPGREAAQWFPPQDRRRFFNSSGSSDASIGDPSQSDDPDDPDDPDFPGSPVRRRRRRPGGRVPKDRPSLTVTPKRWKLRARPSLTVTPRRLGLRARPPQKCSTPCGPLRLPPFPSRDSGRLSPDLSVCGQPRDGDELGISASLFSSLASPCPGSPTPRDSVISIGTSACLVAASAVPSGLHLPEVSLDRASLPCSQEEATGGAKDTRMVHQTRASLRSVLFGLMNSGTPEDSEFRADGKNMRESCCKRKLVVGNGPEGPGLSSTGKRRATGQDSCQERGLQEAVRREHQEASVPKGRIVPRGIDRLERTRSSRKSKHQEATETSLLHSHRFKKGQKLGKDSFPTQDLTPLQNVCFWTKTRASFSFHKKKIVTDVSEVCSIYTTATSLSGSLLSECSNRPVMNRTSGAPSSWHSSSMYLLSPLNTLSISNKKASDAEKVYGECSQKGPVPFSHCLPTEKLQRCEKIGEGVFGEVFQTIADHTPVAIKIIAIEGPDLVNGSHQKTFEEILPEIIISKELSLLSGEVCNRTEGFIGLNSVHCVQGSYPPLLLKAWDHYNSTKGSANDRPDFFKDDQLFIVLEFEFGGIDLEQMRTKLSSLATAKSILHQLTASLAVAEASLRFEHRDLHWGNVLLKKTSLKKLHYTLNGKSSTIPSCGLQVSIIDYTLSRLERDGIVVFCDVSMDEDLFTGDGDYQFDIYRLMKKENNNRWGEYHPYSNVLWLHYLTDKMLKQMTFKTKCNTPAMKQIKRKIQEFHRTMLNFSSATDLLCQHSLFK
The test is described as follows: Inhibition of human recombinant Haspin at 500 nM in presence of ATP by radiometric assay relative to control.

Test [3] addresses T2, SNF-related serine/threonine-protein kinase (Homo sapiens) (UniProt Q9NRH2).
T2 sequence (whole entry): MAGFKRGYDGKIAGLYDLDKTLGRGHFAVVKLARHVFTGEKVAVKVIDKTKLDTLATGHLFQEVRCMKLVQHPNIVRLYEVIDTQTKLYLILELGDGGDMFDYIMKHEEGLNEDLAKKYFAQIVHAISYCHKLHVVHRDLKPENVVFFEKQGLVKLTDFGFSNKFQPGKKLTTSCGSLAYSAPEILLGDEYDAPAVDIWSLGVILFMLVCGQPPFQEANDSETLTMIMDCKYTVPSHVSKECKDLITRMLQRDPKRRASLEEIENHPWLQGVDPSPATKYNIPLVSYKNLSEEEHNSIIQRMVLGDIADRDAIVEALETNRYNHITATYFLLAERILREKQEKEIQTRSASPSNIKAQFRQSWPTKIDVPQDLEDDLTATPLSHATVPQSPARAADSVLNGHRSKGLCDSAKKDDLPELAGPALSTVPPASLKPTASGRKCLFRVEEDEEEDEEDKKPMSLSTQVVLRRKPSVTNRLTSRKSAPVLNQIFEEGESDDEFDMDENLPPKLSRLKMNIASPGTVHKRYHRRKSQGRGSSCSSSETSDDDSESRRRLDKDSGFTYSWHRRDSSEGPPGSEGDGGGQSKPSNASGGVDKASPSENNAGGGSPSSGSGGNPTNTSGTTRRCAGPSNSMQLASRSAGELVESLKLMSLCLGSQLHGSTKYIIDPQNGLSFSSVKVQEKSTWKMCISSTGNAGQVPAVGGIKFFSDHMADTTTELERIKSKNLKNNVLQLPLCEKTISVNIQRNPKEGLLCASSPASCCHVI
The experiment in a line: Inhibition of human recombinant SNRK at 500 nM in presence of ATP by radiometric assay relative to control.

In test [4] the target is T3, TGF-beta receptor type-1 (Homo sapiens) (UniProt P36897).
T3 sequence (whole entry): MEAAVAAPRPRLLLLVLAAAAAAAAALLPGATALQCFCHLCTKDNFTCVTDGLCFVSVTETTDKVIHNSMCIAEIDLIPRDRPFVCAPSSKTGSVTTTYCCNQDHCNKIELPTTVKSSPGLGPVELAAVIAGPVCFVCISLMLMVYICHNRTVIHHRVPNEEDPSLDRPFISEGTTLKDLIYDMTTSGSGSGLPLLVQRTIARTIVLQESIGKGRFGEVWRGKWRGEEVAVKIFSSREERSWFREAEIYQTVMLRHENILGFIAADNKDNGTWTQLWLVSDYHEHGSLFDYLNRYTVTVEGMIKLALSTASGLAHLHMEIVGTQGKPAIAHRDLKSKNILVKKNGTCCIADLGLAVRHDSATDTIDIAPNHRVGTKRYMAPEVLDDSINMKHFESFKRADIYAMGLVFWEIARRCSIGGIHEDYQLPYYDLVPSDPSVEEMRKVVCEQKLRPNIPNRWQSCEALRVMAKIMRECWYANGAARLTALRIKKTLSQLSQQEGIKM
The test is described as follows: Inhibition of human recombinant TGFbR1 at 500 nM related to control ULK1.

Test [5] has as its target ALK tyrosine kinase receptor (Homo sapiens) (UniProt Q9UM73). The test is described as follows: Inhibition of human recombinant ALK at 15 nM in presence of ATP by radiometric assay relative to control. The method in brief: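 Panel of 327 recombinant human kinases in radiometric activity assays, each screened in duplicate at a single inhibitor concentration; percent activity remaining relative to vehicle control, percent inhibition taken as 100 minus activity remaining.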

For test [6], the target named is Casein kinase II subunit alpha (Homo sapiens) (UniProt P68400). The experiment in a line: Inhibition of human recombinant CK2a1 at 15 nM in presence of ATP by radiometric assay relative to control.
Test [7] addresses Death-associated protein kinase 3 (Homo sapiens) (UniProt O43293). The test is described as follows: Inhibition of human recombinant DAPK3 at 15 nM in presence of ATP by radiometric assay relative to control.

Bone morphogenetic protein receptor type-1B (Homo sapiens), sequence (O00238 whole entry): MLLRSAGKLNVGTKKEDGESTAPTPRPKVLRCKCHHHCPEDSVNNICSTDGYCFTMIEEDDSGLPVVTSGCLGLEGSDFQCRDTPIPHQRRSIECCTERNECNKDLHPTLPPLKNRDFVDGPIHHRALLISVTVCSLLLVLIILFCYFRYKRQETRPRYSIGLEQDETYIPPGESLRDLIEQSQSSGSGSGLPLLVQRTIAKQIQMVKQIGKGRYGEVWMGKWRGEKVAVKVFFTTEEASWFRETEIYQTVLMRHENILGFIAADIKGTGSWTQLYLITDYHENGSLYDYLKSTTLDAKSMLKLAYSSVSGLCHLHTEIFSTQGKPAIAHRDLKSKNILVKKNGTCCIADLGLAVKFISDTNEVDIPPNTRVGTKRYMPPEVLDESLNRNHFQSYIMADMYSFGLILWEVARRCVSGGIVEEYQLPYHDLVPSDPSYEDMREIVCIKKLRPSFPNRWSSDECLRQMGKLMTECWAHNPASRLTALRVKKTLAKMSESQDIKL
Casein kinase II subunit alpha (Homo sapiens), sequence (P68400 whole entry, looked up): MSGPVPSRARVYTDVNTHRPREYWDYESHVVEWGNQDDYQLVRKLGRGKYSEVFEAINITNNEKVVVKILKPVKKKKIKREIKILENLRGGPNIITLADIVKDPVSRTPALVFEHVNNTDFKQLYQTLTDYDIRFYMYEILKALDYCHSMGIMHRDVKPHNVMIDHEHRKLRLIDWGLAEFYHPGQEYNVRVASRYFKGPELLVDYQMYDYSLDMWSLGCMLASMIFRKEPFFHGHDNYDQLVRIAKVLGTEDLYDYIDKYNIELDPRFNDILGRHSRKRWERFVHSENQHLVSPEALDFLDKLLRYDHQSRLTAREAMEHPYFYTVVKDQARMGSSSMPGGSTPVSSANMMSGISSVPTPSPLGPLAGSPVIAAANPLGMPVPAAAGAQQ
Death-associated protein kinase 3 (Homo sapiens), sequence (O43293 whole entry, looked up): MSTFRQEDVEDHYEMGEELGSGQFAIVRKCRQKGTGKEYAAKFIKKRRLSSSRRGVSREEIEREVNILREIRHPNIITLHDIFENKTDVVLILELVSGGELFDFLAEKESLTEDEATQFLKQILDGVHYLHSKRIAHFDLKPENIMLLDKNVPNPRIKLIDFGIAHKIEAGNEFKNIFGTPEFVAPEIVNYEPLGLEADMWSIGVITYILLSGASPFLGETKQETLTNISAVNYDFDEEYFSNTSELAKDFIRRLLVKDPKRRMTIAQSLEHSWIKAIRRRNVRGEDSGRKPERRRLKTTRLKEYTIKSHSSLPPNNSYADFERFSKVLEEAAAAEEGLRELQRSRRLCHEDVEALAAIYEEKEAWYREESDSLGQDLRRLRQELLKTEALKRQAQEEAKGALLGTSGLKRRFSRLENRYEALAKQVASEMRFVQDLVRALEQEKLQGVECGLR
ALK tyrosine kinase receptor (Homo sapiens), sequence (Q9UM73 19-1620 limits assumed): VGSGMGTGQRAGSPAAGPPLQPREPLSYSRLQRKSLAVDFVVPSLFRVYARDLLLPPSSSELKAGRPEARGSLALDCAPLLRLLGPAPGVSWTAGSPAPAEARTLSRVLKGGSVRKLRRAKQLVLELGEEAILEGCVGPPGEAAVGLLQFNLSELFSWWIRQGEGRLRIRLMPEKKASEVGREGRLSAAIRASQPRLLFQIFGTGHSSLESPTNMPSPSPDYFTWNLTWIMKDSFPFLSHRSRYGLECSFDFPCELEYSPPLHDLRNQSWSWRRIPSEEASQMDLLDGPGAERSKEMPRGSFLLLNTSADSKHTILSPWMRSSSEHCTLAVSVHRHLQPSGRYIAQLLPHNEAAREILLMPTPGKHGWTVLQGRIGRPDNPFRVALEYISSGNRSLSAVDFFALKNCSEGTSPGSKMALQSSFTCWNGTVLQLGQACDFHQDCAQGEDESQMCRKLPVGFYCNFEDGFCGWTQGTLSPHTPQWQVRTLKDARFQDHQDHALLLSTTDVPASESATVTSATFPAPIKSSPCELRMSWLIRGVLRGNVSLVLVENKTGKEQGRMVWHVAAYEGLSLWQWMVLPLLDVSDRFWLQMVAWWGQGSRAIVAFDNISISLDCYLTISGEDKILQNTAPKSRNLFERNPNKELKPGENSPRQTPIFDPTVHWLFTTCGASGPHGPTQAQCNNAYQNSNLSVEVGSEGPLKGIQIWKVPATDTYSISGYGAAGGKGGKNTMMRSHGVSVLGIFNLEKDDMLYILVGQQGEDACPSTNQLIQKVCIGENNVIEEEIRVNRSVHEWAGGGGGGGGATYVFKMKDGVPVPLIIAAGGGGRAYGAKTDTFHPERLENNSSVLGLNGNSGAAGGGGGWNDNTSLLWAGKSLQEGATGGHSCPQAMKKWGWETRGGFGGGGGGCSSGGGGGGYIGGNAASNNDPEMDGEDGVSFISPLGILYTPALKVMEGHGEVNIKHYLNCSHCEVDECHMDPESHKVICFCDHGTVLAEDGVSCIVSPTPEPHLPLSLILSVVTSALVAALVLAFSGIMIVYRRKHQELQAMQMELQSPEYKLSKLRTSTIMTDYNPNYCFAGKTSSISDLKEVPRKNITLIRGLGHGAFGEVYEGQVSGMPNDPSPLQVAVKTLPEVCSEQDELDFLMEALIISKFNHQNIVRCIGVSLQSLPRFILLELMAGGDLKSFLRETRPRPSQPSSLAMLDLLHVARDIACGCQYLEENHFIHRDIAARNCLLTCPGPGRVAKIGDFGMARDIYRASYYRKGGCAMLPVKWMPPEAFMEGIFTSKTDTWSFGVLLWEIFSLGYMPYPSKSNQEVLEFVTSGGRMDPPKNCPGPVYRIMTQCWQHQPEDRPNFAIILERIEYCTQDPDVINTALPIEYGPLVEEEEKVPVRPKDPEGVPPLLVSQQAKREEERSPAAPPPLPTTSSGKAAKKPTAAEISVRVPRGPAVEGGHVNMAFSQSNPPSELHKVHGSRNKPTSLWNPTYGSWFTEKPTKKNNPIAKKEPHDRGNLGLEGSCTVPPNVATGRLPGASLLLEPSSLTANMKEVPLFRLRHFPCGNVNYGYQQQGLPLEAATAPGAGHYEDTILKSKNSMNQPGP

With `O=C(N[C@@H](C1CC1)C(F)(F)F)c1cc(-c2cnn3cc(-c4ccc(F)cc4)cnc23)cs1`, the fold change (FC) in test [1] came out at 0.

With `CNC(=O)c1ccccc1Oc1nc(Nc2cc(OC)c(OC)c(OC)c2)ncc1Br`, the inhibition in test [2] and in test [3] was 0% throughout. Besides, in test [4], the fold change (FC) is 0.

Take `CC(C)[C@H](NC(=O)c1cc(-c2cnn3cc(-c4ccc(OCCN5CCCCC5)cc4)cnc23)cs1)C(F)(F)F`: the inhibition in test [5], in test [6] and in test [7] was 0% in each case.
